What is called IC50 is the point on the concentration scale where inhibition reaches its midpoint. A high value points to weaker potency in that assay.

The values below come from ChEMBL document CHEMBL1125566, “N-methylcarbamate derivatives of ellipticine and olivacine with cytotoxic activity against four human lung cancer cell lines” (J Med Chem, 1992).

Holding throughout (type): functional, cell-based
Test [1] deals with NCI-H417. Description: Cytotoxicity against N 417 human lung cancer cell line. A digest of the protocol:
(§1)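 SCLC floating cultures, grown in RPMI 1640 at 37 °C under 5% CO2, disaggregated by gentle pipetting, collected by sedimentation, and plated at 8000 cells/well. Drug (DMSO, then BSA and phosphate buffer dilutions) applied for 1 h, then centrifuged and washed twice with RPMI 1640. After 4 days at 37 °C, MTT was added for 4 h and formazan in DMSO read at 540 nm. IC50 is 50% growth inhibition.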

The subject of test [2] is NCI-H358. As to the kind of experiment: Cytotoxicity against H 358 human lung cancer cell line. The essentials: (§2)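 Non-SCLC adherent cells, grown in RPMI 1640 at 37 °C under 5% CO2, trypsinized, resuspended in RPMI-1640/2% FBS, and plated at 2500 cells/well. Drug (DMSO, then BSA and phosphate buffer dilutions) applied for 1 h, then centrifuged and washed twice. Cells were kept 4 days at 37 °C, given MTT for 4 h, formazan dissolved in DMSO, and read at 540 nm. IC50 is the concentration giving 50% growth inhibition.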

In test [3] the test system is NCI-H69. As to the kind of experiment: Cytotoxicity against H69 human lung cancer cell line. A digest of the protocol: as §1
Test [4] has as its system NCI-H460. Description: Cytotoxicity against H 460 human lung cancer cell line. The essentials: as §2
Test [5] relates to NCI-H417. As to the kind of experiment: Compound was evaluated for inhibitory activity against N 417 human lung cancer cell line. A digest of the protocol: as §1
Test [6] concerns NCI-H460. Description: Compound was evaluated for inhibitory activity against H 460 human lung cancer cell line. A digest of the protocol:
as §2

The test system of test [7] is NCI-H358. As to the kind of experiment: Compound was evaluated for inhibitory activity against H 358 human lung cancer cell line. A digest of the protocol:
as §2

Test [8] relates to NCI-H69. Description: Compound was evaluated for inhibitory activity against H69 human lung cancer cell line. A digest of the protocol:
as §1

`CNC(=O)OCc1c2ccncc2c(C)c2c1[nH]c1ccc(OC)cc12`: the IC50 in test [1] was 0.09 µM; in test [2], 0.1 µM; in test [3], 0.22 µM; in test [4], 0.06 µM.

As to `Cc1c2cnccc2c(CO)c2[nH]c3ccc(O)cc3c12`, the 50% inhibitory concentration (IC50) came to 1.8 µM in test [1], 1.5 µM in test [2], 1.6 µM in test [3] and 0.95 µM in test [4].

Take `COc1ccc2[nH]c3c(C)c4ccnc(C=O)c4cc3c2c1`: the IC50 in test [5] was found to be 0.9 µM; in test [6] it was 1.8 µM; in test [7], 1.5 µM; in test [8], 1.8 µM.

As to `CNC(=O)OCc1nccc2c(C)c3[nH]c4ccc(OC)cc4c3cc12`, the IC50 is 0.1 µM in test [1], 0.11 µM in test [2], 0.14 µM in test [3] and 0.07 µM in test [4].

On to `CNC(=O)OCc1c2cnccc2c(C)c2[nH]c3ccc(OC)cc3c12`, for which the IC50 was 0.04 µM in test [1], 0.09 µM in test [2], 0.17 µM in test [3] and 0.02 µM in test [4].

As to `COc1ccc2[nH]c3c(C)c4ccnc(CO)c4cc3c2c1`, the IC50 is 1.3 µM in test [1], 1.3 µM in test [2], 1.3 µM in test [3] and 1.9 µM in test [4].

For the molecule `COc1ccc2[nH]c3c(C)c4ccnc(COC(C)=O)c4cc3c2c1`, the IC50 in test [1] is 2.8 µM; in test [2], 2 µM; in test [3], 1.4 µM; in test [4], 1.7 µM.

Consider `CNC(=O)OCc1c2ccncc2c(C)c2c1[nH]c1ccccc12`, for which the IC50 stood at 0.33 µM in test [1], 0.19 µM in test [2], 0.86 µM in test [3] and 0.17 µM in test [4].

For the molecule `Cc1c2ccncc2c(C)c2c1[nH]c1ccc(O)cc12`, the IC50 came to 3.5 µM in test [1], 5.8 µM in test [2], 1.7 µM in test [3] and 2.8 µM in test [4].

Take `Cc1nccc2c(C)c3[nH]c4ccccc4c3cc12`: the IC50 was determined as 3.4 µM in test [5], 1.8 µM in test [6], 2.3 µM in test [7] and 1.7 µM in test [8].

With `COc1ccc2[nH]c3c(C)c4ccnc(C)c4cc3c2c1`, the 50% inhibitory concentration (IC50) in test [5] amounted to 1.8 µM; in test [6] it was 2.1 µM; in test [7] it was 2.1 µM; in test [8], 1.2 µM.

`COc1cccc2c1C(=O)c1c(O)c3c(c(O)c1C2=O)C[C@@](O)(C(=O)CO)C[C@@H]3O[C@H]1C[C@H](N)[C@H](O)[C@H](C)O1` [DOXORUBICIN]: the IC50 in test [5] came out at 0.23 µM; in test [6] it was 0.23 µM; in test [7], 0.62 µM; in test [8], 0.87 µM.

Turning to `Cc1c2ccncc2c(C)c2c1[nH]c1ccccc12` [ELLIPTECINE], the IC50 in test [5] is 0.87 µM; in test [6], 0.51 µM; in test [7], 0.2 µM; in test [8] it was 1.8 µM.

As to `Cc1c2cc[n+](C)cc2c(C)c2c1[nH]c1ccc(O)cc12` [ELLIPTINIUM], the half-maximal inhibitory concentration (IC50) in test [5], in test [6], in test [7] and in test [8] was above 48 µM throughout.
